Screens as filed in PubChem.
The list is not random: actives were taken first. Their share in the collection is about 3.2%.
DAX1 inh-1 – DAX1 (NR0B1) inhibitors, primary screen, cell-based, HEK293, Gal4-DAX1, luciferase luminescence; Nuclear receptor subfamily 0 group B member 1 (Homo sapiens), P51843; HEK293 Gal4-DAX1 luciferase reporter; inhibition, % at 6.75 µM; 340,000 compounds, 0.99% hits; AID 504766, 2011;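 active = inhibition above the mean over all tested compounds plus 3 SD, cut at about 4.2% in these data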;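 note: 0% = DAX1-transfected cells with DMSO and 100% = empty-vector control cells with DMSO; inhibition shows as a rise in luminescence from relieved DAX1 repression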
NR2E3 ag-1 – NR2E3 agonists in two-hybrid cells, primary screen, cell-based, luminescence, CHO-S, Gal4-NCOR/VP16-NR2E3; Photoreceptor-specific nuclear receptor (Homo sapiens), Q9Y5X4; 360,000 compounds, 0.35% hits; inhibition of corepressor binding, % at 3.98 µM; luciferase;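 active = inhibition above the mean of all tested compounds plus 3 SD, cut at about 70% in these data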;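 note: 0% = DMSO with NR2E3 transfected cells and 100% = cells lacking NR2E3 construct; higher means lower luciferase signal from less NR2E3 corepressor binding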
Target sequence (Q9Y5X4 whole entry, looked up, the tested form may be a part): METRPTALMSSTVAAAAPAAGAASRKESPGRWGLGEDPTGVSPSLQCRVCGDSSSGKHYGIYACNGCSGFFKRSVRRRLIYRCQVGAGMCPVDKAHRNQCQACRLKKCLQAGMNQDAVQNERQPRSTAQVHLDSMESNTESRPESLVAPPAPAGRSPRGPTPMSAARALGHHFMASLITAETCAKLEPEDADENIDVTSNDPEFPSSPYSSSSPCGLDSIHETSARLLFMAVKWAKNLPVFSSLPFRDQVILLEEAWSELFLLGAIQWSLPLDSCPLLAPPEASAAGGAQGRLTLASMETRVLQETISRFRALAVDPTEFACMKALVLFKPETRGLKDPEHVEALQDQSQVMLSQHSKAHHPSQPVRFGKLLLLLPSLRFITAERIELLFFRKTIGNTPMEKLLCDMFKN
SMARCA2 activ – SMARCA2 (BRM) function activators, primary screen, cell-based, luminescence, high throughput; 370,000 compounds, 1% hits; MG213 cells, MMTV-luciferase reporter, dexamethasone, overnight; AID 652017, 2013; activation, % at 9.1 µM; in the data active = activation above about 7.8%;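 note: 0% = vehicle wells and 100% = reference activator wells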
JMJD2C inh – inhibitors of GASC-1 histone demethylase, primary screen, biochemical, fluorescence, DELFIA europium. Lysine-specific demethylase 4C (Homo sapiens), Q9H3R0. GST-JMJD2C(1-420) H3K9me3 demethylation. inhibition, % at 2.35 µM. 330,000 compounds, 0.069% hits. AID 2099, 2009;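 active = more than half of a compound's replicate wells show inhibition beyond 50%, single wells judged on their own value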;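 note: signal counts dimethyl H3K9 product captured on neutravidin plate; 0% = median of DMSO wells and 100% = 0.3 times that DMSO median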
NR2E3 ag-2 – inhibitors of NR2E3-RetCOR corepressor binding, primary screen, NR2E3 agonist project, biochemical, TR-FRET, GST-NR2E3, biotin-RetCOR. 320,000 compounds, 0.12% hits. Photoreceptor-specific nuclear receptor (Homo sapiens), Q9Y5X4. AID 2300, 2010. inhibition of corepressor binding, % at 4.78 µM. 1536-well;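 active = percent inhibition above the cutoff of mean plus 3 SD of all tested compounds, set per screening campaign, cut at about 20% in these data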;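 note: 0% = DMSO wells and 100% = biotin wells as full block of FRET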
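system = GST-tagged NR2E3 plus biotinylated RetCOR corepressor | input = 1.35 nM GST-NR2E3 | also added = 7 nM biotin-RetCOR | schedule = 5 h incubation at 4 °C | measured by = TR-FRET with europium anti-GST and streptavidin-D2, 340 nm excitation | read-out = percent loss of FRET ratio relative to control wells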
DAX1 inh-2 – DAX1 (NR0B1) inhibitors on StAR promoter, primary screen, cell-based, luminescence, SF-1 (NR5A1), full-length DAX-1 | HEK293T StAR-luciferase reporter, SF-1/DAX-1 repression relief | inhibition, % at 6.8 µM | 370,000 compounds, 1.1% hits | AID 652010, 2013;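 active = inhibition above the mean over all tested compounds plus 3 SD, cut at about 3.6% in these data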;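 note: 0% = DAX-1 cells with DMSO and 100% = cells lacking DAX-1 with DMSO; higher inhibition means more luminescence from relief of DAX-1 repression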
SMARCA2 conf – SMARCA2 (BRM) function activators, confirmation, cell-based, luminescence, triplicate. shares compounds with SMARCA2 activ. MG213 cells, MMTV-luciferase with dexamethasone, overnight; MG213 cells expressing E1A, Rb sequestered; DMSO wells 0%, reference activator 100%. activation, % at 9.1 µM. 3,500 compounds, 30% hits;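 active = activation above its plate's cutoff, the mean activation of tested wells plus 3 SD, cut at about 7.9% in these data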
GAL4-VP16 Luc – GAL4-VP16 luciferase reporter activation, counter-screen for SMARCA2 (BRM) activator project, cell-based, pG5luc, luminescence, high throughput | 3,500 compounds, 41% hits | activation, % at 9.1 µM | shares compounds with SMARCA2 activ | HEK293 GAL4-VP16 pG5luc reporter; scaled: DMSO wells 0%, SAHA wells 100%;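 active = activation above the solvent-only control well mean plus 3 SD, averaged across control plates, cut at about 5.2% in these data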
The depositor's hits bear a star.

Results for CCOC(=O)c1c(C)oc2c1c(CN1CCN(C(=O)OCC)CC1)c(O)c1ccccc12 ?
DAX1 inh-1: 1; NR2E3 ag-1: -156; SMARCA2 activ: 3; JMJD2C inh: 17; NR2E3 ag-2: -1; DAX1 inh-2: 2

How did CCOCCCNc1ccc(-c2ccccc2)nn1 do in these assays?
DAX1 inh-1: 2; NR2E3 ag-1: -72; SMARCA2 activ: 12*; JMJD2C inh: 17; NR2E3 ag-2: 1; DAX1 inh-2: 3; SMARCA2 conf: 10*; GAL4-VP16 Luc: 6.1*

Results for COC(=O)[C@]12C[C@H](CC(=O)N3CCOCC3)C(=O)N(CCC3=CCCCC3)C1=C[C@H](C(C)C)O[C@@H]2C1CC1 ?
SMARCA2 activ: -4; DAX1 inh-2: -1

Results for CCOc1cccc(C=Nc2cc(C)cc(C)c2O)c1O ?
DAX1 inh-1: 0; NR2E3 ag-1: 24; SMARCA2 activ: 12*; JMJD2C inh: -2; NR2E3 ag-2: -4; DAX1 inh-2: 0; SMARCA2 conf: 6; GAL4-VP16 Luc: 2

Results for CN(c1ccc(F)cc1)S(=O)(=O)c1ccc(Cl)c(C(=O)Nc2ccc3c(c2)CCC3)c1 ?
DAX1 inh-1: -3; NR2E3 ag-1: -13; SMARCA2 activ: -4; JMJD2C inh: 4; NR2E3 ag-2: 1; DAX1 inh-2: -1

How did Cc1ccc(-n2c(C)csc2=N)cc1 do in these assays?
DAX1 inh-1: 1; NR2E3 ag-1: -90; SMARCA2 activ: 8.7*; JMJD2C inh: -3; NR2E3 ag-2: -3; DAX1 inh-2: 2; SMARCA2 conf: 8; GAL4-VP16 Luc: 19*

What do the screens show for `CC(C)c1cccc(-c2csc(C(C)(O)c3ccc(F)c(F)c3)n2)c1` (stereo not drawn)?
NR2E3 ag-1: -9; SMARCA2 activ: -3; DAX1 inh-2: 0

What do the screens show for `CCOc1ccc(NC(=O)c2cnccn2)cc1`?
DAX1 inh-1: 0; NR2E3 ag-1: -197; SMARCA2 activ: 6; JMJD2C inh: 0; NR2E3 ag-2: -2; DAX1 inh-2: 2

Results for NC(=O)c1sc2nc3c(cc2c1N)CCCCCC3 ?
DAX1 inh-1: 0; NR2E3 ag-1: -48; SMARCA2 activ: 11*; JMJD2C inh: 15; NR2E3 ag-2: -2; DAX1 inh-2: 1; SMARCA2 conf: 0; GAL4-VP16 Luc: 2

What do the screens show for `COc1cccc(-c2nn3c(-c4cccc(C)c4)nnc3s2)c1`?
DAX1 inh-1: 0; NR2E3 ag-1: -26; SMARCA2 activ: 11*; JMJD2C inh: -3; NR2E3 ag-2: 5; DAX1 inh-2: 2; SMARCA2 conf: 5; GAL4-VP16 Luc: 5

Results for COc1ccc(/C=C2\SC(=O)N(CCNC(=O)C3=COCCO3)C2=O)cc1 ?
DAX1 inh-1: -1; NR2E3 ag-1: -77; SMARCA2 activ: -1; JMJD2C inh: 12; NR2E3 ag-2: -1; DAX1 inh-2: -4

How did O=C(COc1ccccc1)Nc1cccc(-c2nc3ccccc3[nH]2)c1 do in these assays?
DAX1 inh-1: 0; NR2E3 ag-1: -31; SMARCA2 activ: 9.2*; JMJD2C inh: 0; NR2E3 ag-2: 1; DAX1 inh-2: 0; SMARCA2 conf: 6; GAL4-VP16 Luc: 4
